Results: ChEMBL document CHEMBL4513216, “Probing the Open Global Health Chemical Diversity Library for Multistage-Active Starting Points for Next-Generation Antimalarials” (ACS Infect Dis, 2020)

Test: Toxicity liver stage against HepG2, at 10uM
Assay type: cell-based
Set-up: test concentration 10 uM, cell line HepG2-A16-CD81EGFP
Settings: human, HepG2-A16-CD81EGFP cells; read-out: INHIBITION
In short: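 Uninfected HepG2-A16-CD81EGFP cells, 3 × 10^3 per well, 1536-well, plated on prespotted compound at 10 μM final, parasite-free screening media added to match infected plates; puromycin 10 μM positive, DMSO 0.5% negative; run in parallel with 48 h PbLuc assay at 37 °C, 5% CO2; viability by CellTiter-Glo luminescence, normalized to controls.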

| Compound | cytotoxicity at 10 µM |
| --- | --- |
| Cc1nonc1C(=O)N1CCCC(c2ncncc2-c2ccncc2)C1 (stereo not given) | 1.41% |
| Cc1cc2cccc(C(=O)N3CCOC(CCN(C)C)C3)c2o1 (stereo not given) | 5.91% |
| NC(=O)C1(c2cnccn2)CCCN1Cc1ccncc1 (stereo not given) | -0.446% |
| CC(=O)NCCCSC1CCN(c2c(F)cccc2F)C1=O (stereo not given) | -6.35% |
| O=C(Cn1nc2c(cc1=O)CSCC2)N[C@@H](Cc1ccccc1)C(=O)O | -3.14% |
| O=C(c1ccnnc1)N1CCCn2nnc(COCC3CC3)c2C1 | 7.95% |
| COC(=O)N1CCc2ccccc2C1C(=O)NCC(F)(F)F (stereo not given) | -2.96% |
| O=C(c1ccc(OCC2CC2)nc1)N1CCCC(n2cccn2)C1 (stereo not given) | -12.4% |
| CN(CCn1ccc2ccccc21)C(=O)Cc1nnn[nH]1 | -8.93% |
| Cc1cccc2c1nc1n2[C@@H](CNC(=O)c2cnccn2)COC1 | 6.54% |
| Cc1cc(F)ccc1-c1cc(NCCO)nc2[nH]ccc12 | 21.7% |
| CO[C@H]1CC[C@H]2[C@H]1OCCN2Cc1ccc(F)c(F)c1 | 22.3% |
| Fc1cccc(-n2nc(C3CC3)nc2CCn2cnnn2)c1 | -0.174% |
| CNS(=O)(=O)CC1CCCN1C(=O)c1ccc(C)c(C)c1 (stereo not given) | -6.93% |
| CC(C)NC(=O)c1sc2ccccc2c1C1CCC(CN)CC1 (stereo not given) | -3.28% |
| c1csc(-c2nc(CN3CCCC3Cn3cncn3)co2)c1 (stereo not given) | -11.5% |
| COCC1(NC(=O)Nc2nc(C)ns2)CCCC1 | 0.512% |
| O=C(c1ccccn1)N1C[C@H]2CC[C@@H](C1)N(C(=O)CCN1CCCC1)C2 | 3.92% |
| Cc1cccc(-c2c[nH]c(C3CCCN3C(=O)C3CCOCC3)n2)c1 (stereo not given) | 1.92% |
| Cc1cc(CN2CCN(C(=O)NCc3csc(C)n3)CC2)on1 | -2.95% |
| COCCn1c2c(ccc1=O)CCN(C(=O)Cc1cccs1)CC2 | 1.44% |
| CS(=O)(=O)c1cn[nH]c1C1CCCN(C(=O)CN2CCOCC2)C1 (stereo not given) | -22.8% |

| Compound | cytotoxicity at 10 µM |
| --- | --- |
| COc1ccccc1NC(=O)NCC(O)(c1ccccc1)C1CC1 (stereo not given) | -19.5% |
| N#Cc1ccc(OC2CCN(CC(=O)NCC3CCCO3)CC2)cc1 (stereo not given) | 34.8% |
| Cn1ccnc1-c1cccc(NC(=O)NCCCO)c1 | -6.77% |
| CC(NC(=O)NCCCN(C)S(C)(=O)=O)c1ccncc1 (stereo not given) | -0.409% |
| CC(=O)N1CCN(C(=O)NC(C)C)CC2(CNC(=O)C2)C1 (stereo not given) | -1.63% |
| O=S(=O)(c1ccccc1)N1C2CCC(O)(CC2)C1CN1CCOCC1 (stereo not given) | -4.65% |
| Cc1cc(N2CCN(Cc3nccn3C)CC2)cc(C)n1 | 15.7% |
| COc1ccccc1CN1C(=O)O[C@@H]2CN(c3nc(C)cc(C)n3)C[C@@H]21 | 0.819% |
| CCCC(Nc1nc(COCC)nc2c1CCNCC2)c1nccn1C (stereo not given) | -10.3% |
| CCOC(=O)c1coc(N2CCN(C(=O)c3cccc(OC)c3)CC2)n1 | 8.15% |
| COCC(=O)N1CCC2(CC1)CN(c1ccsc1)C(=O)CO2 | -75.6% |
| CN1C[C@@H](C(=O)NC2CC2)[C@@]2(COc3ccc(F)cc3C2=O)C1 | -26.5% |
| CC(C)N1CCC(CN2CCn3nc(CNC(=O)N(C)C)cc3C2)CC1 | 1.09% |
| CC(=O)N1CCCN(C(=O)NC(C)c2csc3ccccc23)CC1 (stereo not given) | -4.6% |
| O=C1NC[C@H]2CN(C3CCOCC3)CCN12 | -1.95% |
| O=C1O[C@@H]2CN(c3ncccn3)C[C@@H]2N1CCCc1ccc(F)cc1 | -0.74% |
| CC(C)(C)c1ncc(C(=O)NCCn2ccnc2)s1 | 3.39% |
| CC(COCC(F)(F)F)NC(=O)c1ccc(-c2ccco2)[nH]c1=O (stereo not given) | -20.1% |
| CO[C@@H]1CC[C@H]2[C@H]1OCCN2C(=O)c1ccc(C)o1 | 3.68% |
| COCC1Cn2nnc(-c3cnn(C)c3)c2CN1Cc1ccco1 (stereo not given) | -9.44% |
| Cc1cc(C)c2cc(CNCc3cccnc3)c3nn(C)c(=O)n3c2c1 | -6.11% |
| O=C(Cn1cc(-c2ccccc2)cn1)NC(C1CC1)C1CC1 | -5% |

| Compound | cytotoxicity at 10 µM |
| --- | --- |
| COCCN1C(=O)CC[C@@H]2[C@H]1CCN2C(=O)N(C)C | 10.7% |
| CN(Cc1ccc([S+](C)[O-])cc1)c1ccc(C(F)(F)F)cn1 (stereo not given) | -1.32% |
| Cn1cnc2c(N3CCOCC3)nc(C3CCNCC3)cc21 | 2.98% |
| CC(NC(=O)N1CCCN(C)CC1)c1ccc2c(c1)OCCO2 (stereo not given) | -6.36% |
| Cc1ccc(N2CCO[C@H]3CN(Cc4cnn(C)c4)C[C@H]32)nn1 | 3.86% |
| c1coc(CN2C[C@@H]3OCCN(CCN4CCCC4)[C@@H]3C2)c1 | -1.52% |
| CN1CC2(CCCCN2C(=O)c2ccsc2)CC1=O (stereo not given) | 2.73% |
| O=C1NCC(C(=O)N(Cc2cccc(Br)c2)C2CC2)N1 (stereo not given) | 1.56% |
| Cc1cnc(C(=O)N2C[C@H]3CN(Cc4cccc(F)c4)C(=O)[C@H]3C2)cn1 | -85.7% |
| CN1C(=O)CCCC12CCCN(C(=O)c1ccc3c(c1)OCO3)C2 (stereo not given) | 0.758% |
| Cc1noc(-c2ccc(Oc3cccc(CN4CCCC4)c3F)nc2)n1 | -6.03% |
| COc1cc(C)c(CNC(C)c2csc(C)n2)cc1OC (stereo not given) | 5.06% |
| O=C(CC1=CSC2=NCCCN12)N1CCCCCC1c1ccco1 (stereo not given) | 10% |
| Cc1nnc(CN2CCC(Oc3ccc(C)c(C)c3)CC2)o1 | 7.27% |
| O=C(c1ccccc1N1CCOCC1)N1CCCC1Cn1cccn1 (stereo not given) | -7.44% |
| Cc1nc(CNC(=O)Cn2nc(-c3ccc(F)cc3)oc2=O)cs1 | 1.12% |
| O=C(C1CCC1)N1C2CCC(O)(CC2)C1CN1CCOCC1 (stereo not given) | -1.63% |
| O=C(NC[C@]12COC[C@H]1CN(Cc1cccs1)C2)c1ccsc1 | -0.629% |
| CNC(=O)c1sc(C2CCCC2)nc1C | 13.1% |
| O=C(CCC1CCCO1)NCCCO (stereo not given) | 11.2% |
| Cc1ccc(CC(=O)Nc2cc(C(C)C)n[nH]2)cn1 | -1.71% |
| O=C(CC1CC1)N[C@@H]1CN(Cc2nccs2)C[C@@H]2CCCO[C@@H]21 | 8.85% |

| Compound | cytotoxicity at 10 µM |
| --- | --- |
| CCSCCN1CCCN(S(C)(=O)=O)CC1 | -2.75% |
| O=C(c1cc2c(s1)CCC2)N1CCCC1c1noc(C2CC2)n1 (stereo not given) | -8.18% |
| CC(C)c1cc(NC(=O)Cn2ccc(=O)c3ccccc32)[nH]n1 | -146% |
| Cc1nn(C)cc1CN1CCN(CC2(c3ccccc3)CC2)CC1 | 1.25% |
| CC(C)(C)c1noc(OCC(=O)NCC(F)(F)F)n1 | 8.81% |
| COC[C@H](C)Nc1cc(C)c2ccc(SC)cc2n1 | 0.466% |
| Cc1cc(NC(=O)Cn2ncc(SCC(N)=O)c(Cl)c2=O)ccc1Br | 15.3% |
| COc1ccc(CN2CCC(O)CC2)c(OC)c1 | -9.18% |
| CCc1ccccc1CN1CC[C@@H](NC(=O)c2cccnc2)[C@H](O)C1 | -9.67% |
| CCOC(=O)NC(CNC(=O)c1cccnc1SC)CC(C)C (stereo not given) | 6.68% |
| CNc1cccc(C2CCCN(C(=O)c3ccncc3)C2)n1 (stereo not given) | -4.02% |
| O=C(CN1CCCC1Cn1cncn1)Nc1nccs1 (stereo not given) | 4.1% |
| O=C(NC1CCCCC1)[C@H]1CNC[C@@H](COc2cccnc2)C1 | -8.98% |
| c1cncc(CN2CCCn3nnc(COCC4CC4)c3C2)c1 | -110% |
| Cc1nc(CN)cc(NCc2ccccc2-n2cncn2)n1 | 1.88% |
| Cc1nc(C)n(CC2CCCN2Cc2cn3ccsc3n2)n1 (stereo not given) | -10.7% |
| CCc1ccc(CNC2(c3ccc(F)cc3)CCOCC2)o1 | 4.68% |
| Cc1ccnc(NCc2cccc(OCCN3CCOCC3)c2)n1 | 2.5% |
| Cc1ccc(NC(=O)NCCCc2n[nH]c(N)c2C#N)cc1 | -4.71% |
| O=C(CCC(=O)N1CCC(OCc2cccnc2)CC1)c1ccccc1 | -3.33% |
| Cc1cnccc1NC(=O)CCc1ccsc1 | -3.51% |
| O=C(NCc1cnn2cccnc12)C1CC2(CCNCC2)CN1 (stereo not given) | -8.32% |

| Compound | cytotoxicity at 10 µM |
| --- | --- |
| Cc1ccc2c(n1)N(CC1CC1)CCN(Cc1cnn(C)c1)C2 | -2.91% |
| CC(C)CC(=O)N1CC(=O)c2sc(NC3CCCCC3)nc2C1 | -7% |
| NC(=O)c1c[nH]nc1NC(=O)c1ccc(Cl)cc1 | 3.19% |
| Cc1nc(CN2CCC(C(=O)N(C)C3CCC(C)CC3)CC2)cs1 (stereo not given) | 2.84% |
| c1ccc(Oc2cc(CNCC3CNc4ccnn4C3)ccn2)cc1 (stereo not given) | 3.1% |
| CCOc1cccc2c1OCC(C(=O)NS(=O)(=O)c1ccc(C)s1)=C2 | -9.02% |
| Cc1ccc(N2CCO[C@@H]3CN(Cc4cccc(C)n4)CC[C@@H]3C2)nn1 | 7.67% |
| CC(C)Oc1cccc(F)c1C(C(=O)O)N(C)Cc1ccon1 (stereo not given) | -33.5% |
| Cc1ccc(F)c(S(=O)(=O)NCc2cccc(C(=O)N3CCCC3)c2)c1 | -11.1% |
| CC(C)CCN1CCNC(=O)C1CC(=O)N1CCc2sccc2C1 (stereo not given) | -7.01% |
| Cc1ccc2nc(C(=O)N3CCC(CCn4cccn4)CC3)cn2c1 | -18.3% |
| O=C(CCC1CCCO1)N1CCc2nc(-c3cnccn3)nc(O)c2C1 (stereo not given) | -20.3% |
| Cc1ccc(NC2CCN(C(=O)CCn3nc(C)cc3C)CC2)nn1 | -9.66% |
| Cc1ccccc1C1CCCN(C(=O)c2c[nH]c(=O)c(Cl)c2)C1 (stereo not given) | -59.8% |
| CCn1nc(C)c2nc(C(C)C)nc(NCCc3ccc(O)cc3)c21 | 18.1% |
| Cc1nn(C2CCCC2)c2c1C(c1ccc3c(c1)OCO3)SCC(=O)N2 (stereo not given) | -1.52% |
| Cc1ncc(CNCC(C)O)c2cc(C(=O)c3ccc(Br)cc3)oc12 (stereo not given) | 1.39% |
| Clc1ccc(CN2CCC3(CC2)CC(c2cccnc2)=NO3)cc1 | 17.5% |
| CN1C(=O)c2cccc(NC(=O)c3cccc(S(C)(=O)=O)c3)c2C1=O | -7.75% |
| COCCn1cc2c(n1)C(CNS(C)(=O)=O)OCC2 (stereo not given) | 0.763% |
| CN(Cc1nnc2ccccn12)C(=O)CCC1CCCC1 | -2.94% |
| COc1ncccc1CN1C[C@@H]2C[C@@H](C(=O)NCC3CC3)N(C)[C@@H]2C1 | 1.2% |
